KCNQ1 act: potentiators or activators of human KCNQ1 potassium channel | P51787 | CHO-K1 KCNQ1, thallium flux FluxOR fluorescence; stronger effect = higher value | B-score at 10 µM | 310,000 compounds, 0.35% hits;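 active means fluorescence ratio B-score, a plate-corrected score, at least three library SD, with initial intensity B-score within 5 SD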
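assay system = CHO-K1 cells stably expressing KCNQ1 | medium = assay buffer, equal DMSO in all wells | timing = 37 °C overnight plating, 90-min dark dye load, 20-min compound pretreatment | measured by = kinetic FluxOR thallium fluorescence, 10-s 1-Hz baseline, 110-s post-stimulus read | measure = fluorescence change relative to baseline, converted to B score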
KCNK9 block: inhibitors of human KCNK9 two-pore domain potassium channel. 310,000 compounds, 1.2% hits. B-score at 10 µM. HEK293 KCNK9, FluxOR thallium flux fluorescence; stronger effect = lower value;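 active means ratio B-score over 3 SD below the library mean, with starting fluorescence within 5 SD of its mean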;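 further: negative B-score means less thallium flux so channel inhibition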
Kir21 block: blocks the mouse Kir2.1 inward-rectifier potassium channel; 310,000 compounds, 0.85% hits; AID 1672; B-score at 10 µM; HEK293-Kir2.1, FluxOR thallium flux fluorescence; stronger effect = lower value; P35561;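 active means fluorescence ratio B-score at or below minus 3 SD of library scores, with starting-brightness B-score within 2 SD, cut at about -4.2 in these data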;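 further: channel flux triggered by added potassium and thallium sulfate stimulus; B-score of peak minus minimum fluorescence over baseline after thallium stimulus; more negative B-score means stronger Kir2.1 block with less thallium influx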
Target sequence (P35561 whole entry, looked up): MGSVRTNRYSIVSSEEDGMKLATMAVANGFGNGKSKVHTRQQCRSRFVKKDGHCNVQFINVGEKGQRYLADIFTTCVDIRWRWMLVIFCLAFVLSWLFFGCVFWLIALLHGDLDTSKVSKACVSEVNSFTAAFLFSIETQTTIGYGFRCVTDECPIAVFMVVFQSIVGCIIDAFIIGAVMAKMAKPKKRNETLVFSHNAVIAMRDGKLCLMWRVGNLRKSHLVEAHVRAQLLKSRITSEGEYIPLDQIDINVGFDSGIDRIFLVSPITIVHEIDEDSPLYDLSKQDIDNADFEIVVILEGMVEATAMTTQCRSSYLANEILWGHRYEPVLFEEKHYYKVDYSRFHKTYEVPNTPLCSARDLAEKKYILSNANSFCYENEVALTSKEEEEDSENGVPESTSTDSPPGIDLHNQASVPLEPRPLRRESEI
hERG protect: compounds protecting human hERG from proarrhythmic drug block | Q12809 | 310,000 compounds, 0.51% hits | activation (rescue from dofetilide block), less the hit threshold, % at 10 µM | CHO-hERG, FluxOR thallium flux, dofetilide IC70 present;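 active means activation above the mean of controls blocked by dofetilide plus 5 SD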;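 further: thallium influx through hERG after potassium depolarization seen as dye fluorescence rise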
KCNK3 block: human KCNK3 channel inhibition, primary screen; CHO-KCNK3 thallium flux, FluxOR fluorescence; stronger effect = lower value; B-score at 10 µM; 340,000 compounds, 0.84% hits;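 active means B-score under library mean minus 4 SD, starting fluorescence ratio at most library mean plus 5 SD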;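 further: more negative B-score means stronger inhibition of thallium flux through KCNK3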
KCNQ1 inh: blocks the human KCNQ1 potassium channel. CHO-K1 KCNQ1, FluxOR thallium flux fluorescence; stronger effect = higher value. B-score at 10 µM. 310,000 compounds, 1.3% hits. AID 2642;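 active means compounds whose thallium flux B-score, printed positive for inhibition, exceeds three library SD while starting fluorescence stays within three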;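 further: channel opened by potassium depolarization with thallium stimulus after 20 min compound exposure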
KCNK9 block conf: human KCNK9 inhibitor confirmation; shares compounds with KCNK9 block; HEK293 KCNK9 cells, FluxOR thallium flux fluorescence; inhibition, % at 10 µM; 4,900 compounds, 43% hits;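 active means thallium signal inhibited by more than 5 SD of the compound-free buffer control wells, on both duplicate plates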;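 further: 0% = assay buffer control wells without compound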
Kir2-1 spec: mouse Kir2.1 off-target activity of KCNK9 modulators. shares compounds with KCNK9 block. Kir2.1 cells, FluxOR thallium flux fluorescence. inhibition, % at 10 µM. 4,900 compounds, 4% hits. AID 492993;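 active means thallium signal drop more than 5 SD beyond the mean of the no-compound control wells, seen in both duplicate plates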;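 further: signal is fluorescence rise after thallium addition divided by baseline fluorescence; plate controls were assay buffer only for no effect and full block by chlorpromazine control for full effect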
HEK293 Tl ctr: non-induced cell nonspecific activity of KCNK9 modulators | shares compounds with KCNK9 block | non-induced KCNK9-HEK293, FluxOR thallium flux | inhibition, % at 10 µM | 4,900 compounds, 40% hits;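 active means thallium signal drop beyond 5 SD of the untreated control mean, on both duplicate plates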;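 further: plate controls were buffer only IC0 wells for no effect and SID17386958 at its maximal inhibitory level for full effect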
* marks the source's active call; other numbers are inactive results; i = inactive; / = no result shown; ! = not confirmed by another sample. Only some compounds are listed: those with a hit (about 3.8% of all), similar ones and a draw of the others.

SMILES | KCNQ1 act | KCNK9 block | Kir21 block | hERG protect | KCNK3 block | KCNQ1 inh | KCNK9 block conf | Kir2-1 spec | HEK293 Tl ctr
CC(=O)NNC(=O)c1[nH]c2ccc(Cl)cc2c1-c1ccccc1 | i | i | 0.74 | -1 | i | i | / | / | /
C1CCc2c(c(N3CCOCC3)nc3sc4c(N5CCOCC5)nnnc4c23)C1 | / | / | / | / | i | / | / | / | /
CC(=O)c1cccc(-n2c(CCC(=O)O)ccc2-c2ccc(C)cc2)c1 | i | -15* | 0.75 | 2 | i | i | i | i | i
COc1cccc(OC)c1C(=O)NC(=S)N1CCCCC1c1cccnc1 (stereo not given) | i | i | -1.1 | -5 | i | i | / | / | /
O=C(Nc1cc2c3c(c1)C1CCCC1CN3CC1CCCC21)c1ccccc1 (stereo not given) | i | -12* | 1.2 | -10 | i | 9* | i | i | i
COc1ccc(OC)c(C2SCCN2S(=O)(=O)c2cccc(C(F)(F)F)c2)c1 (stereo not given) | i | -15* | -0.25 | -7 | i | i | i | i | 60%*
CCCCCCCCCCCCCCCCCCNc1ccn(C2OC(COP(=O)(O)OCC3OC(n4cc(F)c(=O)[nH]c4=O)CC3O)C(O)C2O)c(=O)n1 (stereo not given) | / | / | / | / | i | / | / | / | /
COc1ccc(OC)c(C(=O)NC(CC(N)=O)c2ccc(N3CCN(c4ccccc4)CC3)c([N+](=O)[O-])c2)c1 (stereo not given) | i | i | -0.95 | -4 | i | i | / | / | /
O=C(Nc1ccc2c(c1)OCO2)c1ccc(Br)c(S(=O)(=O)N2CCCC2)c1 | i | -8.7* | 0.54 | -6 | i | i | i | i | i
COc1cc(C)c(Cl)cc1S(=O)(=O)N1CCCC1 | i | i | -3.3 | -7 | i | i | / | / | /
Cc1ccc(C)c(CSc2nnc(-c3cccs3)n2Cc2ccco2)c1 | i | -12* | -5* | -13 | i | i | 36%* | 61%* | 42%*
CCCCCCCCCCCCCCCCn1cc[n+](C)c1 | i | -12*! | -3.9 | -37 | -12*! | 10*! | 62%* | 44%* | 26%*
COc1ccc(/C=N/NC(=O)c2nnn(-c3nonc3N)c2CN(C)c2ccccc2)cc1 | i | i | -0.2 | -8 | i | i | / | / | /
Cc1cc(C)n(CC(=O)NC2CCCc3c2cnn3-c2ccc(C)c(C)c2)n1 (stereo not given) | i | i | 1.4 | -7 | i | i | / | / | /
Cc1noc(C)c1CSCC(=O)Nc1cc(C(F)(F)F)ccc1N1CCCCC1 | i | i | -1.1 | -10 | i | i | / | / | /
Cc1ccc(Cl)cc1N1CCN(C(c2cccnc2)c2nnnn2C2CCCCC2)CC1 (stereo not given) | i | -13* | 0.02 | -7 | -11* | i | 37%* | i | 44%*
CN(CC(=O)Nc1ccc(F)c(F)c1F)C(=O)C1CCCC1 | / | / | / | / | i | / | / | / | /
O=C(c1cccc(S(=O)(=O)N2CCOCC2)c1)N1CCN(C/C=C/c2ccccc2)CC1 | / | / | / | / | i | / | / | / | /
COc1ccccc1C(c1nnnn1C(C)(C)C)N1CCN(C(=O)c2ccco2)CC1 (stereo not given) | i | -14* | 0.01 | -3 | i | i | 54%* | i | 46%*
Cc1cccc(-n2c(=S)[nH]c3sc4c(c3c2=O)CCc2ccccc2-4)c1 | 8* | i | 0.82 | 3 | i | i | i | i | i
O=C(CN1CCN(c2ccccn2)CC1)N1c2ccccc2Sc2ccc(C(F)(F)F)cc21 | i | i | 0.6 | -11 | i | i | i | i | i
O=[N+]([O-])c1cc(/C=N/O)ccc1Oc1cccc(Cl)c1 | i | -10* | 0.34 | -14 | i | i | 41%* | i | 25%*

Bioassay records as filed in PubChem BioAssay.
